Rows were chosen to be rich in hits. Some 3.1% of all compounds tested hit in one or more screens of this group.
SENP8 block-1 – SENP8 (human) protease inhibition; Q96LD8; recombinant SENP8, Nedd8 substrate fluorescence; inhibition, % at 20 µM; hit rate 0.64% among 360,000; in the data active = inhibition mostly above about 40%, no sharp cut-off; inactive = mostly below about 27%
SENP6 inh – inhibitors of human SENP6 protease; Q9GZR1; Recombinant SENP6 catalytic domain, aminoluciferin luminescence; inhibition, % at 10 µM; hit rate 1.8% among 330,000; AID 2599;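 active = inhibition above about 50% at the single tested dose, limit read from the data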;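 also: plate controls were DMSO wells with enzyme for no effect and DMSO wells lacking enzyme for full effect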
SENP7 block – SENP7 protease inhibition; Q9BQF6; recombinant SENP7, Z-RLRGG-aminoluciferin luminescence, 40 min; inhibition, % at 5 µM; hit rate 1.5% among 330,000; AID 434973;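 active = inhibition above about 50% at the single test dose, limit read from the data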;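 also: plate controls were DMSO with enzyme for no effect and no enzyme buffer wells for full effect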
Target sequence (Q9BQF6 706-1050 limits assumed): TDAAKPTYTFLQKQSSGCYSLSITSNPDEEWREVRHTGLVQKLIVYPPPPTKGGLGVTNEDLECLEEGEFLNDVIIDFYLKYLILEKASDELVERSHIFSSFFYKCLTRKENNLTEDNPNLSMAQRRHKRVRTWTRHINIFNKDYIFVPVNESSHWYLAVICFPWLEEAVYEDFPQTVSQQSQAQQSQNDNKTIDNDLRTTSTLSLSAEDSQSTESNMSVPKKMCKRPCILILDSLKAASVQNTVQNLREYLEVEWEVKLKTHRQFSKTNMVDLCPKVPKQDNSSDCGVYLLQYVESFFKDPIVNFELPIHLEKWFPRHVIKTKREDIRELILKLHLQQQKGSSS
UBC13 inh – blocks human UBC13 polyubiquitin chain formation. P61088. TR-FRET. inhibition, % at 20 µM. hit rate 0.47% among 330,000; in the data active = inhibition above about 45%, passing the limit was not always enough
Apaf1 inhib – blocks human Apaf-1 apoptosome activity; O14727; reconstituted apoptosome caspase-3 activity, DEVD-Rh110 fluorescence; inhibition, % at 20 µM; hit rate 0.71% among 330,000; active = inhibition of at least 40% at 20 µM;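 also: plate controls were DMSO wells for no effect and DEVD-CHO caspase inhibitor wells for full effect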
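Assay system: Apoptosome proteins | Medium: pH 7.5 Hepes buffer with CHAPS, BSA, DTT | Also added: Cytochrome c and DEVD-Rh110 substrate | Times: 30 min plus 50 min, RT | Detection: Rhodamine 110 fluorescence at Ex 480/Em 540 nm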
SENP8 block-2 – SENP8 protease inhibition | hit rate 1.2% among 330,000 | inhibition, % at 10 µM | Q96LD8 | purified SENP8, Z-RLRGG-aminoluciferin cleavage, luminescence; in the data active = inhibition above about 50%
SENP8 confirm – human SENP8 inhibition, confirmed. shares compounds with SENP7 block. Recombinant SENP8, Z-RLRGG-aminoluciferin luminescence, 60 min. inhibition, % at 12.5 µM. hit rate 40% among 6,200. AID 488912;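 active = mean inhibition across replicates above about 50%, limit read from the data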
SENP6 conf – human SENP6 inhibition, confirmed. recombinant SENP6, Z-RLRGG-aminoluciferin luminescence. inhibition, % at 12.5 µM. hit rate 58% among 6,200. AID 488915. shares compounds with SENP7 block
SENP7 conf – confirmation of human SENP7 protease inhibitors; hit rate 69% among 6,200; AID 488917; inhibition, % at 12.5 µM; shares compounds with SENP7 block; recombinant SENP7, Z-RLRGG-aminoluciferin luminescence, 40 min
Casp3 select – inhibits human caspase-3 in SENP selectivity test. shares compounds with SENP7 block. purified caspase-3, Z-DEVD-aminoluciferin luminescence, 60 min. inhibition, % at 12.5 µM. hit rate 60% among 6,200;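 active = mean inhibition above about 50%, limit read from the data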;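 also: plate controls were enzyme with DMSO for no effect and wells without caspase-3 for full effect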
Target sequence (P42574 28-227 limits assumed): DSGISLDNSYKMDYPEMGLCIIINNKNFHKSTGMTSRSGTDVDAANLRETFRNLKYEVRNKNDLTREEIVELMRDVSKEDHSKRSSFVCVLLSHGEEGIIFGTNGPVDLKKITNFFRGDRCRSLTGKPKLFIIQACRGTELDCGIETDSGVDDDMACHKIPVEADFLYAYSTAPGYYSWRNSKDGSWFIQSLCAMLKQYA
Luc interf – interferes with luciferase luminescence in SENP counter-screen; Pre-incubated SENP8/Z-RLRGG-aminoluciferin, luciferase luminescence interference; hit rate 39% among 6,200; shares compounds with SENP7 block; inhibition, % at 12.5 µM;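 active = mean inhibition above about 50% when retested at one dose, limit read from the data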;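 also: plate controls were DMSO wells with completed reaction for no effect and substrate without enzyme for full effect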
Active calls of the source: *; i = inactive; / = no result given.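 The calls were made as follows, unless noted: active = mean inhibition above about 50% in the one-dose retest (limit read from the data); inactive = the rest.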

SMILES	SENP8 block-1	SENP6 inh	SENP7 block	UBC13 inh	Apaf1 inhib	SENP8 block-2	SENP8 confirm	SENP6 conf	SENP7 conf	Casp3 select	Luc interf
Cn1c(=O)c2cc(NC(=S)NCc3ccccc3F)ccc2n1Cc1cccc(C(F)(F)F)c1	-486	/	/	/	/	/	/	/	/	/	/
CC(=O)Nc1ccc(CN(C)c2c(C)nc3ccc(C(=O)NCCCn4ccnc4)cn23)cc1	17	/	/	/	/	/	/	/	/	/	/
O=C(NCCc1cccs1)Nc1nnc([C@H]2C[C@H](O)[C@@H](CO)O2)s1	2	/	/	/	/	/	/	/	/	/	/
COc1ccc2cc(C(c3nnnn3C(C)(C)C)N3CCc4ccccc4C3)c(=O)[nH]c2c1 (stereo not drawn)	/	38	29	-11	31	18	/	/	/	/	/
CCCCc1c(-c2ccccc2OC)ncn1CCc1ccccc1	-6	/	/	/	/	/	/	/	/	/	/
COC(=O)c1ccc(/C(O)=C(\C#N)c2nc3ccccc3s2)cc1	6	91*	-11	-14	-1	88*	11	38	23	26	2
O=C(c1cccc(Cl)c1)N1CCC(=O)N([C@H](COCc2ccccc2)Cc2ccccc2)CC1	5	/	/	/	/	/	/	/	/	/	/
Cc1ccc(/C=C/c2nc3ccccc3s2)s1	-114	92*	10	2	12	86*	97*	100*	103*	95*	78*
O=C(N=c1nc2ccccn2s1)c1ccccc1	-6	94*	96*	-8	-7	59*	54*	59*	66*	54*	26
Cc1ccc(OCCN2CCC2(C)C(=O)Nc2ccc3c(c2)OCCO3)cc1 (stereo not drawn)	1	/	/	/	/	/	/	/	/	/	/
CS/C(N)=N/C(=S)Nc1cccc(Cl)c1	22	58*	21	6	-7	5	72*	68*	88*	57*	76*
Cc1ccc(-c2nc3sc4c(c3c(=O)n2N)CCCC4)cc1	-30	72*	54*	9	-8	36	9	66*	88*	41	17
COc1ccc(C(=O)NCCCN2CCCC2=O)cc1S(=O)(=O)N1CCOCC1	16	/	/	/	/	/	/	/	/	/	/
O=C(O)c1ccc(COc2ccc3c4c(c(=O)oc3c2)CCC4)o1	-193	82*	93*	-3	10	91*	94*	95*	100*	65*	94*
CCOC(=O)c1c(C)n(C)c2ccc(OC(=O)c3ccco3)cc12	22	-5	6	3	-1	3	/	/	/	/	/
c1ccc(-n2nnc3c(N4CCOCC4)ncnc32)cc1	24	81*	75*	2	-5	50*	11	14	33	34	21
COc1ccc(COC(=O)c2c(C)nn(-c3ccccc3)c2Cl)cc1	6	61*	18	2	20	30	29	32	54*	30	15
Oc1cccc(Nc2ncnc3c2oc2ccccc23)c1	-222	70*	71*	1	9	62*	64*	66*	92*	69*	80*
CC1(C(=O)NS(=O)(=O)Cc2ccccc2C(F)(F)F)CCN1C(=O)c1ccco1 (stereo not drawn)	21	/	/	/	/	/	/	/	/	/	/
CN(C)c1ccc(-c2nc3ccccc3c(=O)[nH]2)cc1	i	98*	95*	0	5	88*	41	95*	100*	89*	5
N#Cc1cnn2cc(-c3ncc(C(F)(F)F)cc3Cl)cnc12	-122	-6	4	16	-18	0	/	/	/	/	/
Cc1[nH]n(-c2ccccc2)c(=O)c1N=Nc1cccc(C(=O)O)c1	49*	56*	0	-27	4	-9	30	22	59*	5	28
CC(=O)Nc1ccc(OCc2ccc3c(c2)OCO3)cc1	16	82*	85*	-6	-5	68*	75*	74*	93*	88*	51*
C/C(=N\NC(=O)c1c[nH]c2ccccc12)c1ccc(C)o1	-1	-11	15	-10	10	-2	/	/	/	/	/
O=C(Cc1cccs1)Nc1ccc(-c2nc3ccccc3[nH]2)cc1	-399	59*	84*	9	6	17	15	18	87*	68*	32
SMILES	SENP8 block-1	SENP6 inh	SENP7 block	UBC13 inh	Apaf1 inhib	SENP8 block-2	SENP8 confirm	SENP6 conf	SENP7 conf	Casp3 select	Luc interf
Clc1ccc(-c2nnc(SCc3ccon3)o2)c(Cl)c1	8	70*	57*	-5	-1	61*	11	62*	87*	64*	61*
CC(=O)N(C)c1ccc(NC(=O)Nc2ccccc2C)cc1	16	63*	58*	8	-10	33	40	41	79*	83*	63*
Cc1cc2c(cc1C)-n1nnnc1C(N1CCN(C(=O)OCc3ccccc3)CC1)C(=O)N2 (stereo not drawn)	8	/	/	/	/	/	/	/	/	/	/
C[C@H](NC(=O)c1ncn2c1C(=O)N(C)CC2)C(=O)OC(C)(C)C	7	/	/	/	/	/	/	/	/	/	/
O=[N+]([O-])c1cccc(/C=N/Nc2nccnc2Cl)c1	13	94*	93*	-23	2	83*	91*	91*	100*	97*	83*
CC(C)c1nc(NCc2ccccc2)c(C#N)c2c1CCCC2	i	0	0	14	7	0	/	/	/	/	/
COC(=O)c1ccc(COc2ccccc2/C=N/Nc2cccc(C(=O)O)c2)cc1	-15	/	/	/	/	/	/	/	/	/	/
Cc1ccc(S(=O)(=O)N/N=C/c2ccc(OCC(=O)Nc3ccccc3Cl)cc2)cc1	13	-13	0	-2	13	-6	/	/	/	/	/
Cc1ccc(Nc2nc(N)c3ccccc3n2)cc1C	-101	-10	92*	12	23	93*	94*	96*	101*	94*	96*
Nc1cccc(-c2nc3ccccc3s2)c1	i	100*	100*	9	7	93*	96*	98*	103*	96*	97*
COC(=O)[C@H]1C[C@H](OC(=O)NCc2ccco2)[C@@]2(O)CN(S(=O)(=O)c3ccc(C)cc3)CC2[C@H]1C(=O)OC (stereo partly drawn)	7	/	/	/	/	/	/	/	/	/	/
Cc1ccc(S(=O)(=O)NC(=O)C2(C)CCN2C(=O)Cc2cc(F)ccc2F)nc1 (stereo not drawn)	16	/	/	/	/	/	/	/	/	/	/
O=C(Nc1ccc2nc(-c3cccnc3)[nH]c2c1)c1ccco1	-167	-2	9	-3	3	1	/	/	/	/	/
O=C(/C=C/c1ccc2c(c1)OCO2)c1ccc(F)cc1	-83	45	34	5	13	25	/	/	/	/	/
Oc1ccc(/C=C/c2ccc3ccccc3n2)cc1	-395	101*	102*	-2	1	98*	100*	100*	103*	99*	98*

Compound activity deposited in PubChem BioAssay by Sanford-Burnham Center for Chemical Genomics.
